Screening data deposited in PubChem by several laboratories.
SUMO Mot1 rescue: inhibitors of SUMOylation pathway: yeast Mot1-301 growth rescue. AID 2716. S. cerevisiae Mot1-301 growth rescue, ATP luminescence, 38.5C; percent above DMSO median, 100 means doubled. growth rescue, % at 18.8 µM. 1% of 320,000 active;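 active = every valid replicate shows activation above 250% relative to neutral control wells; inactive = the rest, any valid replicate at or below 250%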;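 note: OY570 slx delta 5 strain wells were the positive control but not used for scaling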
Cardiac RTF inh: cardiac RTF calcium desensitization | 0.12% of 340,000 active | inhibition, % at 7.15 µM | IANBD-labeled cardiac RTF, Ca2+ fluorescence | AID 493244;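 active = inhibition above the mean inhibition of all tested compounds plus 3 SD, cut at about 17% in these data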;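 note: assay run at fixed EC70 calcium of 1.6 mM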
RTF Ca sens act: cardiac RTF calcium sensitization; IANBD-labeled TnC RTF fluorescence at EC20 calcium; 0% EC20 calcium, 100% full calcium; activation, % at 7.2 µM; 0.24% of 340,000 active; AID 493008;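 active = activation above the mean over all tested compounds plus 3 SD, cut at about 30% in these data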;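 note: rise in fluorescence read as greater calcium sensitivity of cardiac thin filaments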
Efflux pump inh: blocks antifungal efflux pumps in multiplex yeast assay. AID 485275. inhibition, % at 10 µM. 0.44% of 330,000 active. S. cerevisiae Candida pump triplex, Nile Red efflux;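 active = plate passing quality check with inhibition over a set limit, or well fluorescence over plate mean plus 4 SD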;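 note: Nile Red retained in pooled yeast measured as flow cytometry median fluorescence; 0% = buffer negative control and 100% = Enniatin B positive control; higher means more Nile Red kept so more efflux inhibition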
UCH37 inh: blocks the human deubiquitinase UCH37. Q9Y5K5. purified proteasome/UCH37, Ub-AMC cleavage fluorescence. inhibition, % (test concentration not listed). 0.33% of 330,000 active;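 active = mean inhibition over replicate wells above about 20%, limit read from the data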;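 note: 0% = compound-free wells with enzyme and 100% = wells lacking proteasome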
Target sequence (Q9Y5K5 whole entry, looked up): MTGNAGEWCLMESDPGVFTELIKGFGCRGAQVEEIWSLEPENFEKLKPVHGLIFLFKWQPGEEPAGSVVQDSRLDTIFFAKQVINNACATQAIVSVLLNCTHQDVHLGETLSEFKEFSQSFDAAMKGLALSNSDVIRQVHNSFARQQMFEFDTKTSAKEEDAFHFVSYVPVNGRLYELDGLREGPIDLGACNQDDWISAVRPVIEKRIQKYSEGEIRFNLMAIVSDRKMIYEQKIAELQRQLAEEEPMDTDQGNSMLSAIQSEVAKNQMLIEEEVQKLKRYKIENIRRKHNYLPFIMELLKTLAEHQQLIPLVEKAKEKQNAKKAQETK
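Reagent: Ub-AMC substrate; assay system: Proteasome-associated human UCH37 deubiquitinase; controls: no-proteasome and no-compound wells; read-out: % inhibition of Ub-AMC cleavage fluorescence; timing: 30 min preincubation with enzyme, 25 min cleavage at room temperature; signal: AMC fluorescence from Ub-AMC cleavage, excitation 355 nm, emission 460 nm; buffer or medium: Tris-HCl pH 7.4 plus ovalbumin, ATP-MgCl2, DTT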
ARNT TACC3 PPI: disrupts binding between human ARNT and TACC3; Q9Y6A5; AlphaScreen His-ARNT PAS-B/GST-TACC3 binding, luminescence; TACC3 fragment carries E629A point mutation; inhibition, % at 9.99 µM; 0.66% of 390,000 active;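 active = mean inhibition of replicates at least 50% and at least half of replicates each reaching 50%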;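 note: 0% = complete ARNT plus TACC3 wells and 100% = ARNT alone without TACC3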
Yeast cmpd fluor: compound fluorescence in yeast efflux pump counter-screen | S. cerevisiae AD/pABC3, flow cytometry | shares compounds with Efflux pump inh | AID 588517 | fluorescence ratio to DMSO, % at 10 µM | 4% of 1,700 active;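 active = fluorescence ratio to DMSO above its plate's cutoff, the plate mean ratio plus 5 SD, cut at about 210% in these data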;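 note: unstained yeast with no Nile Red so the signal is compound autofluorescence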
CaMdr1 efflux inh: blocks the Candida albicans Mdr1 efflux pump in yeast | inhibition, % at 10 µM | AID 588518 | 1% of 1,700 active | S. cerevisiae AD/CaMDR1, Nile Red efflux, flow cytometry | shares compounds with Efflux pump inh; in the data active = inhibition above about 26%;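 note: 0% = DMSO vehicle and 100% = reference inhibitor; higher means more Nile Red retained so more efflux inhibition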
Cdr2 pump inh: inhibitors of Candida albicans Cdr2 efflux pump; S. cerevisiae AD/CaCDR2, Nile Red retention, flow cytometry; AID 588520; shares compounds with Efflux pump inh; 4% of 1,700 active; Nile Red retention ratio vs DMSO, % at 10 µM; in the data active = Nile Red retention ratio vs DMSO above about 190%;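 note: higher ratio means more blocking of Cdr2 efflux of the dye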
CaCdr1 efflux inh: blocks the Candida albicans Cdr1 efflux pump in yeast | shares compounds with Efflux pump inh | S. cerevisiae AD/CaCDR1, Nile Red efflux, flow cytometry | inhibition, % at 10 µM | 1% of 1,700 active;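 active = inhibition above the screen-wide mean plus twice its standard deviation, cut at about 32% in these data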
Starred values were filed as active, the others as inactive; i = inactive; . = no result given; + = active, no number. Compounds with a hit are over-represented: about 2.1% of the library has one in this group of screens.

SMILES | SUMO Mot1 rescue | Cardiac RTF inh | RTF Ca sens act | Efflux pump inh | UCH37 inh | ARNT TACC3 PPI | Yeast cmpd fluor | CaMdr1 efflux inh | Cdr2 pump inh | CaCdr1 efflux inh
O=C(NNc1cc(N2CCCC2)nc(N2CCCC2)n1)c1ccc([N+](=O)[O-])cc1 | -3 | -2 | 1 | 0.7* | 4 | 12 | 116 | 1 | 116 | 0
N#CC1=C(N)Nc2ncnn2C1c1ccccc1 (centres undefined) | 121 | . | . | 0 | . | . | . | . | . | .
COc1ccc(Nc2nnc(Cc3ccccc3)c(=O)[nH]2)c(OC)c1 | 7 | -1 | -5 | 0.5* | -5 | -2 | 100 | 0 | 104 | 0
COc1ccc(NC(=O)Nc2cccc3c2O[C@H](CN(C)C(=O)NC2CCCCC2)[C@@H](C)CN([C@H](C)CO)C3=O)cc1 | -4 | -5 | 2 | 0 | 6 | -13 | 102 | 0 | 119 | 0
CC1(C)OC(=O)C(=NNc2ccccc2)C(=O)O1 | -17 | -3 | 6 | 9.7* | . | -5 | 110 | 0 | 105 | 0
Cn1c(=O)c2c(SCC(=O)NCC3CCCO3)nc(-c3ccccc3Cl)nc2n(C)c1=O (centres undefined) | 348 | -3 | -2 | 0.8* | 3 | -8 | 81 | 0 | 87 | 0
CC(=NNC(=O)c1nnn(-c2nonc2N)c1C(C)C)c1ccc2ccccc2c1 | . | . | . | . | 4 | . | . | . | . | .
CCC(=O)Oc1ccc(C(=O)Nc2ccccc2C(=O)NCC(C)C)cc1 | -17 | -7 | -6 | 1 | 1 | -9 | . | . | . | .
Oc1c(C(Nc2nccs2)c2ccc(C(F)(F)F)cc2)ccc2cccnc12 (centres undefined) | . | 1 | 3 | . | 0 | 28 | . | . | . | .
COC(=O)c1ccc(C2/C(=C(\O)c3cccc(OC)c3)C(=O)C(=O)N2CCCN2CCOCC2)cc1 (centres undefined) | 275 | -10 | -3 | 9.7* | 7 | 0 | 116 | 0 | 96 | 0
Cc1ccsc1C=NNc1ncc(Cl)cc1Cl | . | . | . | . | -1 | . | . | . | . | .
O=C(NN=Cc1c[nH]c2ccccc12)c1ccc([N+](=O)[O-])cc1Cl | . | . | . | . | 4 | . | . | . | . | .
NC1=NC[C@H](Cc2ccc(O)cc2)N1CCc1cc(C(F)(F)F)cc(C(F)(F)F)c1 | -22 | -1 | -4 | 0 | 0 | 21 | 105 | 0 | 100 | 0
Cc1cccc(C=Nn2c(COc3ccccc3)n[nH]c2=S)c1 | . | . | . | . | 2 | . | . | . | . | .
CCCn1c(/C=C/c2cc[n+](C)cc2)nc2ccccc21 | 76 | -14 | 2 | 0 | -145 | 7 | . | . | . | .
CCCC[C@@H]1C=C(C(=O)O)[C@H](c2ccc(CC)cc2)N1S(=O)(=O)c1ccc(C)cc1 | . | -7 | -6 | 0 | 3 | -2 | . | . | . | .
Cc1cccc(NC(=S)NCc2cccn2C)c1 | -27 | 7 | 4 | 0 | 5 | -9 | . | . | . | .
CCOc1ccc(S(=O)(=O)N(C(=O)c2ccco2)c2cc3sc(=O)oc3c3ccccc23)cc1 | -9 | -2 | 0 | 2.0* | 5 | 8 | 109 | 0 | 108 | 0
Cc1ccccc1NC(=O)CC1SC(=Nc2nccs2)N(C)C1=O (centres undefined) | . | . | . | . | 5 | . | . | . | . | .
CC[N+](C)(C)CC/C=C1/c2ccccc2Sc2ccc(Cl)cc21 | -17 | . | . | 0 | 2 | . | 100 | 0 | 102 | 0
O=C(CCSc1ccccc1)Nc1ccccc1C(=O)N1CCCC1 | -3 | -38 | -5 | 9.6* | 3 | 13 | 100 | 0 | 102 | 0
Cc1ccccc1CN1CCC(n2nccc2NC(=O)CCCc2ccccc2)CC1 | 7 | -6 | 1 | 1.5* | 3 | 0 | 88 | 0 | 93 | -1
COCCNC(=O)c1sc2ncn(CC(=O)N3CCCCC3)c(=O)c2c1C | -9 | 1 | 4 | 1.8* | . | 0 | 106 | 0 | 106 | 0
COc1ccc2noc3c2c1C(=O)c1ccccc1-3 | 371 | i | + | 0.9* | . | 22 | 194 | 1 | 197* | 0
